According to article PMC2225614 (The Journal of General Physiology, 2001):
Residue numbers refer to the chain shown, from its start. Where two headings read alike, the source gives them in different places.

Tests used:
[1] = target: T1, α-subunit of the bovine retinal rod CNG channel (RETα) (Bos taurus, UniProt Q00194); assay type: biochemical; conditions: for opening allosteric constant (L): L = Po/(1 − Po)
T1 sequence (Q00194 1-690): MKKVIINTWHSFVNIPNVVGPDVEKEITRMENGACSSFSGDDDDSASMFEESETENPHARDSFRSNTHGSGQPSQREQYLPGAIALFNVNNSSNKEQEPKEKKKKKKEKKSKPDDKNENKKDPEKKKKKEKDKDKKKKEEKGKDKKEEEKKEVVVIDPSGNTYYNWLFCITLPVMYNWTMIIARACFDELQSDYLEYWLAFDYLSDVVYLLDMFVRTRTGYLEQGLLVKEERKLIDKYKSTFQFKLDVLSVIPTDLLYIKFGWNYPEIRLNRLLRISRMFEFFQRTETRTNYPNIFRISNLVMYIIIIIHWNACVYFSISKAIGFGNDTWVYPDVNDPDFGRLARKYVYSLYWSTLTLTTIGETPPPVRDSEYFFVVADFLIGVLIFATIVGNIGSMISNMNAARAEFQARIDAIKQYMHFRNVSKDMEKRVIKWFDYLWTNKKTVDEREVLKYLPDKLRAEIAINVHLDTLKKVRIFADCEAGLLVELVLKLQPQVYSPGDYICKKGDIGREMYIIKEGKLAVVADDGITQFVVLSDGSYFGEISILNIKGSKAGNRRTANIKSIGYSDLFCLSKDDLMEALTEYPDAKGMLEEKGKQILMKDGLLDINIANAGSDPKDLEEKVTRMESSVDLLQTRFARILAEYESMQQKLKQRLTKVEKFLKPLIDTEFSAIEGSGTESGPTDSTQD

[2] = target: T2, CHM25 (RETα with H420 substituted with an asparagine) (Bos taurus, UniProt Q00194, H420Q); assay: Genistein inhibition of closed chimeric channel CHM25; assay type: biochemical, bovine/rat; conditions: genistein applied on closed channels
T2 sequence (Q00194 1-690 H420Q): T1 sequence (Q00194 1-690) with H420Q
In short: (§1)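 Chimeric RETα/OLFα channels were expressed in Xenopus oocytes (50 nl of 50 ng/μl RNA, 2–7 d), and the vitelline membrane was removed. Inside-out patches were bathed in symmetrical 115 mM NaCl, 5 mM EGTA, 1 mM EDTA, 5 mM HEPES, pH 7.5, held at −75 mV. Test compound was preapplied 1 min to closed channels, then saturating 2 mM cGMP; residual current normalized to Imax.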

[3] = target: T3, CHM35 (RETα with Q417 substituted with a histidine) (Bos taurus, UniProt Q00194, Q417H); assay: Genistein inhibition of closed chimeric channel CHM35; assay type: biochemical, bovine/rat; conditions: closed channels
T3 sequence (Q00194 1-690 Q417H): T1 sequence (Q00194 1-690) with Q417H
In short: as §1

[4] = test system: CHM34 (converse substitution in OLFα background); assay: Genistein inhibition of closed chimeric channel CHM34; assay type: biochemical, bovine/rat; conditions: closed channels
[5] = test system: CHM17 (RETα with the OLFα cyclic nucleotide–binding domain); assay: Genistein inhibition of closed chimeric channel CHM17; assay type: biochemical, bovine/rat; conditions: closed channels
In short: as §1

[6] = test system: CHM22 (S5 domain exchanged between RETα and OLFα); assay: Genistein inhibition of closed chimeric channel CHM22; assay type: biochemical, bovine/rat; conditions: closed channels
In short: as §1

[7] = test system: α-subunit of the rat olfactory CNG channel (OLFα); conditions: ref Molokanova et al. 2000; cited from earlier work
[8] = after genistein application, saturating cGMP

effect on single-channel current ([1]; 100 μM genistein, saturating cGMP): unaffected | decrease in the average Po ([1]; 100 μM genistein, saturating cGMP, six patches): 39 ± 6% | Po during periods of high activity (bursty pattern) [1, 8]: 0.4–0.9 | duration of high-Po periods [1, 8]: 15 to 30 s | duration of silent periods (Po = 0) [1, 8]: 10 to 80 s | single-channel current (i) ([1]; after preexposure to 100 μM genistein, Fig. 6 A): 1.97 pA | single-channel current (i) ([1]; after preexposure to 100 μM genistein, Fig. 6 B): 1.96 pA | Po, intermediate gating mode ([1]; after preexposure to 100 μM genistein, all four patches with this mode): 0.39 ± 0.08 | decrease of L compared with control ([1]; in the presence of genistein): 30–1,000 fold | single-channel current (i) ([1]; in the presence of genistein, 2 mM cGMP, −80 mV, Fig. 5 B): 1.97 pA | open probability (Po) ([1]; in the presence of genistein, 2 mM cGMP, −80 mV, Gaussian fit, Fig. 5 B): 0.529 | free energy of channel opening (ΔGopening) ([1]; one genistein molecule): 0.24 kcal/mol | opening allosteric constant (L) ([1]; one genistein molecule bound): 0.61 | opening allosteric constant (L) ([1]; two genistein molecules bound): 0.02 | genistein inhibition [2]: complete inhibition | genistein inhibition [3]: did not reduce genistein inhibition | genistein inhibition [5]: complete inhibition
Compound: O=c1c(-c2ccc(O)cc2)coc2cc(O)cc(O)c12 [genistein]
genistein inhibition [4]: neither substitution introduced genistein inhibition | effect of domain exchange on genistein inhibition [6]: did not alter genistein inhibition | genistein inhibition [7]: do not exhibit genistein inhibition
